From ChEMBL document CHEMBL4311988, “Identification of novel non-nucleoside vinyl-stilbene analogs as potent norovirus replication inhibitors with a potential host-targeting mechanism” (Eur J Med Chem, 2019)
Activity calls are given as the source filed them. The rule behind the calls is not given here.

Tests used:
Norovirus [1] = experiment: Antiviral activity against human norovirus infected in human HG23 cells assessed as inhibition of viral replication at 10 uM after 3 days by qRT-PCR analysis relative to control; assay type: functional; design: scale not given: the % may be the effect or the level left
[2] = Cytotoxicity against human HG23 cells assessed as cell viability at 10 uM after 3 days by tetrazolium dye based assay relative to control; conditions: read-out: Activity
In short: (§1)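 HG23 cells were treated with DMSO or compound for 3 days, at 10 μM for single-point testing or across a dose range for CC50. Viability was read with a tetrazolium salt (EZ-CYTOX) reagent. Values are means of the most representative triplicate experiment with standard deviations.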

[3] = Metabolic stability in human liver microsomes assessed as compound remaining at 1 uM preincubated for 5 mins followed by NADPH addition and measured after 30 mins by LC-MS/MS analysis relative to control; assay type: ADME, Microsome; conditions: read-out: Stability
In short: (§2)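 Human or mouse liver microsomes (0.5 mg/ml) in 0.1 M phosphate buffer pH 7.4 were preincubated with compound at 1 μM for 5 min at 37 °C. An NADPH regeneration system was then added or omitted, and incubation continued 30 min at 37 °C. Reactions were stopped with acetonitrile containing internal standard. Parent compound remaining was measured by LC-MS/MS (C18 column, 0.1% formic acid water/acetonitrile).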

Norovirus [4] = experiment: Antiviral activity against human norovirus infected in human HG23 cells assessed as inhibition of viral replication after 3 days by qRT-PCR analysis; assay type: functional, organism-based; conditions: HG23, 72 h
[5] = Metabolic stability in mouse liver microsomes assessed as compound remaining at 1 uM preincubated for 5 mins followed by NADPH addition and measured after 30 mins in presence of NADPH relative to control; assay type: ADME, Microsome; conditions: read-out: Stability; in short: as §2
Norovirus GII.4 = experiment: Inhibition of norovirus GII.4 RNA-dependent RNA polymerase using poly(C)RNA as substrate incubated for 10 mins and measured after 15 mins by picogreen staining based assay
In short: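 Recombinant human norovirus GII.4 Sydney 2012 RdRp (400 ng) was preincubated with compound (10 μM) or DMSO (0.5% v/v) for 10 min at 25 °C. It was then added to 5 μM rGTP, 6 μg/mL poly(C), 2.5 mM MnCl₂, 5 mM DTT, 0.01% BSA and 0.005% Tween 20 in 20 mM Tris-HCl pH 7.5. After 15 min at 25 °C, reactions were stopped with 10 mM EDTA and dsRNA quantified by PicoGreen fluorescence (ex 480/em 520). Two independent experiments were run in triplicate.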

Norovirus [6] = experiment: Antiviral activity against human norovirus infected in HG23 cells assessed as inhibition of neomycin phosphotransferase protein expression after 3 days by Western blot analysis; assay type: functional, organism-based; conditions: HG23, 72 h
In short: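 HG23 replicon cells were given DMSO or increasing compound concentrations for 3 days. Whole-cell RIPA extracts were quantified by Bradford assay and equal protein amounts run on SDS-PAGE. Blots on PVDF were probed with rabbit anti-neomycin phosphotransferase (1:500), with anti-HSF-1 (1:1000) on blots. EC50 came from dose-response; values are means of a representative triplicate experiment.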

[7] = Metabolic stability in human liver microsomes assessed as compound remaining at 1 uM after 30 mins in absence of NADPH by LC-MS/MS analysis relative to control; assay type: ADME, Microsome; conditions: read-out: Stability; in short: as §2
[8] = Therapeutic index, ratio of CC50 for cytotoxicity against human HG23 cells harboring human norovirus replicons to EC50 for antiviral activity against norovirus infected in human HG23 cells; assay type: toxicity, cell-based; conditions: read-out: Ratio CC50/EC50
[9] = Cytotoxicity against human HG23 cells assessed as reduction in cell viability after 3 days by tetrazolium dye based assay; in short: as §1
[10] = Metabolic stability in mouse liver microsomes assessed as compound remaining at 1 uM after 30 mins in absence of NADPH by LC-MS/MS analysis relative to control; assay type: ADME, Microsome; conditions: read-out: Stability; in short: as §2
[11] = target: T1, Heat shock factor protein 1 (Homo sapiens) (UniProt Q00613); experiment: Activation of HSF-1 in human HG23 cells transfected with human norovirus after 72 hrs by dual-luciferase reporter gene assay; assay type: cell-based
T1 sequence (whole entry): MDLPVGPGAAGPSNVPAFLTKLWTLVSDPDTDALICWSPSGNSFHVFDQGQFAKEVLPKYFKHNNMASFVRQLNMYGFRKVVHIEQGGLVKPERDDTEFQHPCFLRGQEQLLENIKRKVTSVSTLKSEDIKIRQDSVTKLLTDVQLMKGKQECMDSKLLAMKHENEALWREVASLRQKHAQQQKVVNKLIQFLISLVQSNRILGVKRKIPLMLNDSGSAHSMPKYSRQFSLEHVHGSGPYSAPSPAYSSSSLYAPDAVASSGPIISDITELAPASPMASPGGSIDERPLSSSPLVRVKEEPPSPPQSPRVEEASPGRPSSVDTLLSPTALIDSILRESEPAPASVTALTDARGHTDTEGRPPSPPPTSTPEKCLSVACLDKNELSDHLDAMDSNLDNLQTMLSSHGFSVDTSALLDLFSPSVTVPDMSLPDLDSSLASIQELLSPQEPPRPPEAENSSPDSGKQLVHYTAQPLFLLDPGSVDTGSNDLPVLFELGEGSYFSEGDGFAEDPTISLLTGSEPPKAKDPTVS
In short: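 HG23 cells carrying the NV replicon were transfected with a Cignal finder reporter array and then given DMSO or 10 μM test compound for 72 h. Luciferase activity for each pathway was read with a dual-luciferase reagent.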

| SMILES | Activity (Norovirus [1]) [%] | viability at 72 h, 10 µM [2] [%] | other results |
| --- | --- | --- | --- |
| C=Cc1c(OC)cc(/C=C/c2cccc(C(F)(F)F)c2)cc1OC | 66.6 | 98.4 | – |
| C=Cc1c(OC)cc(/C=C/c2ccc(C(=O)N3CCN(Cc4ccc(OC)cc4)CC3)cc2)cc1OC | 30.4 | 21.5 | – |
| CCc1c(OC)cc(/C=C/c2cc(OC)cc(OC)c2)cc1OC | 94 | 69.3 | – |
| C=Cc1c(OC)cc(/C=C/c2ccc(C(=O)NCCc3ccccn3)cc2)cc1OC | 13.5 | 96.3 | remaining at 0.5 h, 1 µM [3]: 44.1%; EC50 (Norovirus [4]): 1.44 µM; remaining at 0.5 h, 1 µM [5]: 38.3%; inhibition (Norovirus GII.4): inactive; EC50 (Norovirus [6]): 1.97 µM; remaining at 0.5 h, 1 µM [7]: > 100%; selectivity ratio [8]: > 69; CC50 at 72 h [9]: > 100 µM; remaining at 0.5 h, 1 µM [10]: 83.1% |
| C=Cc1c(OC)cc(/C=C/c2ccc(F)cc2)cc1OC | 38.4 | 93.2 | – |
| C=Cc1c(OC)cc(/C=C/c2cc(OC)cc(OC)c2)cc1OC | 43.4 | 99.6 | – |
| C=Cc1c(OC)cc(/C=C\c2ccc(C(=O)N3CCN(Cc4ccc(C(F)(F)F)cc4)CC3)cc2)cc1OC | 64.9 | 90.9 | – |
| C=Cc1c(OC)cc(/C=C/c2ccc(C(=O)N3CCN(CCO)CC3)cc2)cc1OC | 110.4 | 93.3 | – |
| COc1cc(/C=C/c2cc(OC)c(CCO)c(OC)c2)cc(OC)c1 | 272.8 | 99.8 | – |
| OCCc1ccc(/C=C/c2ccccc2)cc1 | 43.2 | 101 | – |
| C=Cc1c(OC)cc(/C=C/c2ccc(C(=O)OCc3ccc(F)cc3)cc2)cc1OC | 36 | 101 | – |
| C=Cc1c(OC)cc(/C=C/c2ccc(C(=O)OCc3ccccc3)cc2)cc1OC | 134.9 | 106 | – |
| C#CCOC(=O)c1ccc(/C=C/c2cc(OC)c(C=C)c(OC)c2)cc1 | 71.3 | 103 | – |
| C=Cc1c(OC)cc(/C=C/c2ccc(C(=O)NCCc3c[nH]c4ccccc34)cc2)cc1OC | 46.6 | 106 | – |
| C=Cc1c(OC)cc(/C=C/c2ccc(C(=O)OC)cc2)cc1OC | 58.2 | 111 | – |
| C=Cc1c(OC)cc(/C=C/c2ccc(C(=O)O)cc2)cc1OC | 81.3 | 112 | – |
| C=Cc1c(OC)cc(/C=C/c2ccc(C(=O)NCc3ccco3)cc2)cc1OC | 33.8 | 109 | – |
| C=Cc1c(OC)cc(/C=C/c2ccc(C(=O)NCCc3ccc(O)cc3)cc2)cc1OC | 40.8 | 103 | – |
| COc1cc(/C=C/c2cc(O)c(CCO)c(O)c2)cc(OC)c1 | 200.8 | 99 | – |

| SMILES | Activity (Norovirus [1]) [%] | viability at 72 h, 10 µM [2] [%] | other results |
| --- | --- | --- | --- |
| C=Cc1c(OC)cc(/C=C/c2ccc(C(=O)N3CCN(C(C)C)CC3)cc2)cc1OC | 55.3 | 60.5 | – |
| C=Cc1c(OC)cc(/C=C/c2ccc(C(=O)N3CCN(Cc4ccc(F)cc4)CC3)cc2)cc1OC | 12.1 | 55.7 | – |
| Brc1ccc(/C=C/c2ccccc2)cc1 | 54.5 | 130 | – |
| COc1cc(/C=C/c2cc(OC)c(Br)c(OC)c2)cc(OC)c1 | 184.9 | 99.7 | – |
| C=Cc1c(OC)cc(/C=C/c2ccc(OCOC)cc2)cc1OC | 165.7 | 97.5 | – |
| C=Cc1c(OC)cc(/C=C/c2ccc(C(=O)OCc3ccc(C(F)(F)F)cc3)cc2)cc1OC | 58.4 | 109 | – |
| C=Cc1c(OC)cc(/C=C/c2ccc(C(=O)NCCc3ccncc3)cc2)cc1OC | 15.4 | 100 | remaining at 0.5 h, 1 µM [3]: 20%; EC50 (Norovirus [4]): 2 µM; remaining at 0.5 h, 1 µM [5]: 67.7%; inhibition (Norovirus GII.4): inactive; EC50 (Norovirus [6]): 0.71 µM; remaining at 0.5 h, 1 µM [7]: 92.1%; selectivity ratio [8]: > 50; CC50 at 72 h [9]: > 100 µM; remaining at 0.5 h, 1 µM [10]: 88.4% |
| C=CCNC(=O)c1ccc(/C=C/c2cc(OC)c(C=C)c(OC)c2)cc1 | 62.4 | 91.6 | – |
| C=Cc1ccc(/C=C/c2ccccc2)cc1 | 26.5 | 102 | – |
| C=Cc1c(OC)cc(/C=C/c2ccc(C(=O)Nc3ccc(C(F)(F)F)cc3)cc2)cc1OC | 70.8 | 92.5 | – |
| C=Cc1c(OC)cc(CCc2ccc(C(=O)N3CCN(Cc4ccc(C(F)(F)F)cc4)CC3)cc2)cc1OC | 132.1 | 77.3 | – |
| C[C@@]1(O)[C@H](O)[C@@H](CO)O[C@H]1n1ccc(N)nc1=O | 24.8 | 78.5 | EC50 (Norovirus [4]): 4 µM; EC50 (Norovirus [6]): 4.8 µM; Activity [11]: Active; selectivity ratio [8]: 3.1; CC50 at 72 h [9]: 12.2 µM |
| C=Cc1c(OC)cc(/C=C/c2ccc(C(=O)NCCc3ccccc3)cc2)cc1OC | 28.4 | 99.7 | – |
| C=Cc1ccc(/C=C/c2cc(OC)cc(OC)c2)cc1 | 77.1 | 138 | – |
| COc1cc(/C=C/c2cc(OC)cc(OC)c2)cc(OC)c1 | 119 | 99.2 | – |
| C=Cc1c(OC)cc(/C=C/c2ccccc2C(F)(F)F)cc1OC | 83.2 | 99.7 | – |
| C=Cc1c(OC)cc(/C=C/c2ccc(C(F)(F)F)cc2)cc1OC | 19.4 | 97.5 | EC50 (Norovirus [4]): 4.4 µM; EC50 (Norovirus [6]): 8 µM; selectivity ratio [8]: > 2.2; CC50 at 72 h [9]: > 10 µM |
| COc1ccc(CCN(C)CCCC(C#N)(c2ccc(OC)c(OC)c2)C(C)C)cc1OC (stereo not given) [VERAPAMIL] | – | – | remaining at 0.5 h, 1 µM [3]: 13.6% |
